≈ marks a conversion by molar mass, not a printed value. Starred links: 1 amine or outer side, 2 acyl side, 3 side chain; linkers in the order of their positions; H or OH if unused. Positions of bridges follow the written chain, without caps; N, C: chain ends. Non-standard residues stand in square brackets, D forms with d. Residues, ends and D or L forms follow the SMILES beside them. Chains are numbered I, II in the order given. Actinocin(1to9) = Cc1c2oc3c(C)ccc(C(=O)[*:2])c3nc-2c(C(=O)[*:1])c(N)c1=O; NMeV = CN[C@H](C(=O)O)C(C)C; Sar = CNCC(=O)O
Experiments:
[1] = Cytotoxicity against human HepA cells after 72 hrs by methylene blue assay; assay type: functional, cell-based
In short: (§1)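 Cells grown in RPMI-1640 at 37 °C under 5% CO2, seeded at 2880 cells/well and left 3 h before adding samples. Samples prepared at 1, 10, 40 and 100 μg/mL, then 3 days at 37 °C. Cells fixed in 10% formal saline, stained with 1% methylene blue in 0.01 M borate buffer, washed, and dye eluted with ethanol/0.1 M HCl (1:1). A650 read. IC50 is 50% absorbance reduction vs untreated cells.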

KB = assay: Cytotoxicity against human KB cells after 72 hrs by methylene blue assay; assay type: functional, cell-based; in short: as §1

SMILES	IC50 [1] [µg/mL]	IC50 (KB) [µg/mL]
Cc1c2oc3c(C)ccc(C(=O)N[C@@H]4C(=O)N[C@H](C(C)C)C(=O)N5CCC[C@H]5C(=O)N(C)CC(=O)N(C)[C@@H](C(C)C)C(=O)O[C@@H]4C)c3nc-2c(C(=O)N[C@@H]2C(=O)N[C@H](C(C)C)C(=O)N3CCC[C@H]3C(=O)N(C)CC(=O)N(C)[C@@H](C(C)C)C(=O)O[C@@H]2C)c(N)c1=O [DACTINOMYCIN] (I: T[dV]P[Sar][NMeV] / II: T[dV]P[Sar][NMeV]; ester I:1-I:C, II:1-II:C; linker I:N-II:N via Actinocin(1to9))	0.01 (≈ 0.00797 µM)	
CC(=O)O[C@H]1C(=O)[C@@]2(C)[C@H]([C@H](OC(=O)c3ccccc3)[C@]3(O)C[C@H](OC(=O)[C@H](O)[C@@H](NC(=O)c4ccccc4)c4ccccc4)C(C)=C1C3(C)C)[C@]1(OC(C)=O)CO[C@@H]1C[C@@H]2O [PACLITAXEL]	< 0.1	< 0.1
CC(=O)OC[C@H]1[C@H]2[C@H](O)[C@]3(C(C)(C)O)C[C@H](O)C(C)=C3[C@@H](O)[C@H](OC(C)=O)[C@]2(C)[C@@H](OC(C)=O)C[C@@H]1OC(C)=O [TAXUMAIROL V]	1.6 (≈ 2.8 µM)	3.9 (≈ 6.83 µM)
CO[C@@]12[C@H](COC(N)=O)C3=C(C(=O)C(C)=C(N)C3=O)N1C[C@@H]1N[C@@H]12 [MITOMYCIN]	0.01 (≈ 0.0299 µM)	
CC(=O)OC[C@H]1[C@H]2[C@H](O)[C@]3(C(C)(C)O)C[C@H](OC(C)=O)C(C)=C3[C@@H](OC(C)=O)[C@H](OC(C)=O)[C@]2(C)[C@@H](OC(C)=O)C[C@@H]1OC(C)=O	2.7 (≈ 4.12 µM)	> 20
CC(=O)OC[C@H]1[C@H]2[C@H](O)[C@]3(C(C)(C)O)C[C@H](OC(C)=O)C(C)=C3[C@@H](O)[C@H](OC(C)=O)[C@]2(C)[C@@H](OC(C)=O)C[C@@H]1OC(C)=O [TAXUMAIRO U]	0.3 (≈ 0.49 µM)	10.3 (≈ 16.8 µM)
CC(=O)O[C@@H]1C2=C(C)[C@@H](O)C[C@@]2(C(C)(C)O)[C@@H](OC(C)=O)[C@@H]2[C@]3(OC(C)=O)CO[C@@H]3C[C@H](OC(C)=O)[C@@]2(C)[C@H]1O [TAXUMAIROL W]	7 (≈ 12.3 µM)	> 20
CC(=O)O[C@@H]1C2=C(C)[C@@H](OC(=O)c3ccccc3)C[C@@]2(C(C)(C)O)[C@@H](O)[C@@H]2[C@]3(OC(C)=O)CO[C@@H]3C[C@H](OC(C)=O)[C@@]2(C)[C@H]1OC(=O)c1ccccc1	> 20	> 20

Reference: ChEMBL document CHEMBL1155730, “Taxane diterpenoids from the stem bark of Taxus mairei” (J Nat Prod, 2001)
